Laboratory results reported in ChEMBL document CHEMBL1124476, “1-(2-aminoethyl)-6-aryl-4H- [1,2,4]triazolo[4,3-a][1,4]benzodiazepines with diuretic and natriuretic activity” (J Med Chem, 1989).

Assays:
Rattus norvegicus [1] = test: Mean excretion of chloride in conscious rats at a dose of 1.0 mg/kg given orally; type: ADME, organism-based; design: dose 1 mg/kg, route oral; conditions: in vivo, po
Method in brief: (§1)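 Secondary dose-response in male Sprague-Dawley rats (~160 g), fasted and hydrated as in the primary screen. Oral gavage at 0.3-100 mg/kg in 25 mL/kg saline/0.5% CMC, three cages of two rats per dose. Urine collected 5 h; Na, K, Cl, HCO3 measured. Values are mean excretion (mequiv), compared with controls at P < 0.05.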

Rattus norvegicus [2] = species: Rattus norvegicus; test: […]; type: ADME, organism-based, Urine; design: dose 0.3 mg/kg, route oral; conditions: in vivo, po, 0.3 mg/kg
Method in brief: (§2)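 Dose-response test in male Sprague-Dawley rats of about 160 g, fasted 24 h, with water withheld 1½ h before and during the test. Each rat got a single gavage of 25 mL/kg 0.9% saline with 0.5% carboxymethylcellulose carrying the agent (0.3–100 mg/kg range). Rats were housed two per metabolism cage, and urine was collected for 5 h. Mean urine volume (mL) was compared with controls (P < 0.05).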

Rattus norvegicus [3] = species: Rattus norvegicus; test: […]; type: ADME, organism-based, Urine; design: dose 30 mg/kg, route oral; conditions: in vivo, po, 30 mg/kg
Method in brief: (§3)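 Male Sprague-Dawley rats, about 160 g, fasted 24 h and water withheld 1 1/2 h beforehand; food and water withheld during the test. Dosing by gavage with 25 mL/kg 0.9% saline containing 0.5% (carboxymethyl)cellulose, agent dissolved or suspended. Three cages of two rats each per dose, held in metabolism cages. Urine collected over 5 h. Volume given in mL, Na+ in mequiv. Significance versus control at P < 0.05.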

Rattus norvegicus [4] = test: Mean excretion of potassium in conscious rats at a dose of 10 mg/kg given orally; type: ADME, organism-based; design: dose 10 mg/kg, route oral; conditions: in vivo, po; method in brief: as §1
Rattus norvegicus [5] = test: Mean excretion of potassium in conscious rats at a dose of 30 mg/kg given orally; type: ADME, organism-based; design: dose 30 mg/kg, route oral; conditions: in vivo, po; method in brief: as §1
Rattus norvegicus [6] = test: Mean excretion of sodium in conscious rats at a dose of 10 mg/kg given orally; type: ADME, organism-based; design: dose 10 mg/kg, route oral; conditions: in vivo, po; method in brief: as §3
Rattus norvegicus [7] = test: Mean excretion of sodium in conscious rats at a dose of 3.0 mg/kg given orally; type: ADME, organism-based; design: dose 3 mg/kg, route oral; conditions: in vivo, po; method in brief: as §3
Rattus norvegicus [8] = species: Rattus norvegicus; test: […]; type: ADME, organism-based, Urine; design: dose 100 mg/kg, route oral; conditions: in vivo, po, 100 mg/kg; method in brief: as §3
Rattus norvegicus [9] = test: Mean excretion of potassium in conscious rats at a dose of 3.0 mg/kg given orally; type: ADME, organism-based; design: dose 3 mg/kg, route oral; conditions: in vivo, po; method in brief: as §1
Rattus norvegicus [10] = test: Mean excretion of potassium in conscious rats at a dose of 1.0 mg/kg given orally; type: ADME, organism-based; design: dose 1 mg/kg, route oral; conditions: in vivo, po; method in brief: as §1
Rattus norvegicus [11] = test: Mean excretion of chloride in conscious rats at a dose of 3.0 mg/kg given orally; type: ADME, organism-based; design: dose 3 mg/kg, route oral; conditions: in vivo, po; method in brief: as §1
Rattus norvegicus [12] = test: Mean excretion of Cl- in conscious rats at a dose of 0.3 mg/kg given orally; type: ADME, organism-based, Urine; design: dose 0.3 mg/kg, route oral; conditions: in vivo, po; method in brief: as §2
Rattus norvegicus [13] = test: Mean excretion of chloride in conscious rats at a dose of 30 mg/kg given orally; type: ADME, organism-based; design: dose 30 mg/kg, route oral; conditions: in vivo, po; method in brief: as §1
Rattus norvegicus [14] = species: Rattus norvegicus; test: […]; type: ADME, organism-based, Urine; design: dose 1 mg/kg, route oral; conditions: in vivo, po, 1 mg/kg; method in brief: as §2
[15] = Diuretic activity at 40 mg/kg (screening dose-68.7 umol/kg) in […] in a two stage experiment; T/C1.2 = urine vol of treated rats / urine vol of control rats; type: functional
Method in brief: (§4)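 40 mg/kg given by gavage in 25 mL/kg 0.9% saline with 0.5% (carboxymethyl)cellulose. Four rats per agent, two per metabolism cage; 20 controls; 5 h urine. T/C = treated/control urine volume. Stage-1 T/C of 1.66 or more leads to stage 2; product T/C1·T/C2 of 3.34 or more counts as active.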

Rattus norvegicus [16] = species: Rattus norvegicus; test: […]; type: ADME, organism-based, Urine; design: dose 3 mg/kg, route oral; conditions: in vivo, po, 3 mg/kg; method in brief: as §3
Rattus norvegicus [17] = test: Mean excretion of chloride in conscious rats at a dose of 100 mg/kg given orally; type: ADME, organism-based; design: dose 100 mg/kg, route oral; conditions: in vivo, po; method in brief: as §1
Rattus norvegicus [18] = test: Mean excretion of chloride in conscious rats at a dose of 10 mg/kg given orally; type: ADME, organism-based; design: dose 10 mg/kg, route oral; conditions: in vivo, po; method in brief: as §1
Rattus norvegicus [19] = test: Mean excretion of potassium in conscious rats at a dose of 100 mg/kg given orally; type: ADME, organism-based; design: dose 100 mg/kg, route oral; conditions: in vivo, po; method in brief: as §1
Rattus norvegicus [20] = test: Mean excretion of sodium in conscious rats at a dose of 100 mg/kg given orally; type: ADME, organism-based; design: dose 100 mg/kg, route oral; conditions: in vivo, po; method in brief: as §3
[21] = Diuretic activity at 40 mg/kg (screening dose-68.7 umol/kg) in […] in a one stage experiment; T/C = urine vol of treated rats / urine vol of control rats; type: functional; method in brief: as §4
Rattus norvegicus [22] = test: Mean excretion of sodium in conscious rats at a dose of 0.3 mg/kg given orally; type: ADME, organism-based; design: dose 0.3 mg/kg, route oral; conditions: in vivo, po; method in brief: as §3
Rattus norvegicus [23] = species: Rattus norvegicus; test: […]; type: ADME, organism-based, Urine; design: dose 10 mg/kg, route oral; conditions: in vivo, po, 10 mg/kg; method in brief: as §3
Rattus norvegicus [24] = test: Mean excretion of […] in conscious rats at a dose of 1.0 mg/kg given orally; type: ADME, organism-based; design: dose 1 mg/kg, route oral; conditions: in vivo, po; method in brief: as §3
Rattus norvegicus [25] = test: Mean excretion of sodium in conscious rats at a dose of 30 mg/kg given orally; type: ADME, organism-based; design: dose 30 mg/kg, route oral; conditions: in vivo, po; method in brief: as §3
Rattus norvegicus [26] = test: Mean excretion of potassium in conscious rats at a dose of 0.3 mg/kg given orally; type: ADME, organism-based; design: dose 0.3 mg/kg, route oral; conditions: in vivo, po; method in brief: as §1
[27] = Diuretic activity at 40 mg/kg (screening dose-73.8 umol/kg) in […] in a one stage experiment; T/C = urine vol of treated rats / urine vol of control rats; type: functional; method in brief: as §4
[28] = Diuretic activity at 40 mg/kg (screening dose-73.8 umol/kg) in […] in a two stage experiment; T/C1.2 = urine vol of treated rats / urine vol of control rats; type: functional; method in brief: as §4
[29] = Diuretic activity at 40 mg/kg (screening dose-90.1 umol/kg) in […] in a one stage experiment; T/C = urine vol of treated rats / urine vol of control rats; type: functional; method in brief: as §4

Structure (SMILES) | Mean excretion of Cl- (Rattus norvegicus [1]) [m equiv] | Mean urine volume (Rattus norvegicus [2]) [mL] | Mean urine volume (Rattus norvegicus [3]) [mL] | Mean excretion of K+ (Rattus norvegicus [4]) [m equiv] | Mean excretion of K+ (Rattus norvegicus [5]) [m equiv] | Mean excretion of Na+ (Rattus norvegicus [6]) [m equiv] | Mean excretion of Na+ (Rattus norvegicus [7]) [m equiv] | Mean urine volume (Rattus norvegicus [8]) [mL] | Mean excretion of K+ (Rattus norvegicus [9]) [m equiv] | Mean excretion of K+ (Rattus norvegicus [10]) [m equiv] | Mean excretion of Cl- (Rattus norvegicus [11]) [m equiv] | Mean excretion of Cl- (Rattus norvegicus [12]) [m equiv] | Mean excretion of Cl- (Rattus norvegicus [13]) [m equiv] | Mean urine volume (Rattus norvegicus [14]) [mL] | Mean urine volume (Rattus norvegicus [16]) [mL] | Mean excretion of Cl- (Rattus norvegicus [17]) [m equiv] | Mean excretion of Cl- (Rattus norvegicus [18]) [m equiv] | Mean excretion of K+ (Rattus norvegicus [19]) [m equiv] | Mean excretion of Na+ (Rattus norvegicus [20]) [m equiv] | Mean excretion of Na+ (Rattus norvegicus [22]) [m equiv] | further results
CN(C)CCc1nnc2n1-c1ccc(Br)cc1C(c1ccccc1)=NC2 | 0.65 | 3.99 | 8.44 | 0.21 | 0.16 | 0.68 | 0.78 | 13 | 0.23 | 0.23 | 0.82 | 0.66 | 0.94 | 4.38 | 5.97 | 1.42 | 0.74 | 0.27 | 1.57 | 0.66 | T/C 1.2 [15]: 7.84; T/C 1 [21]: 2.98; Mean urine volume (Rattus norvegicus [23]): 5.9 mL; Mean excretion of Na+ (Rattus norvegicus [24]): 0.65 m equiv; Mean excretion of Na+ (Rattus norvegicus [25]): 1 m equiv; Mean excretion of K+ (Rattus norvegicus [26]): 0.25 m equiv
I.NCC(c1ccccc1)c1nnc2n1-c1ccc(Cl)cc1C(c1ccccc1)=NC2 (stereo not drawn) | 0.79 | 4.34 | 10.47 | 0.27 | 0.28 | 1.08 | 0.69 | 8.43 | 0.22 | 0.32 | 0.73 | 0.81 | 1.72 | 4.45 | 3.92 | 1.57 | 1.09 | 0.27 | 1.63 | 0.77 | T/C 1 [27]: 2.53; Mean urine volume (Rattus norvegicus [23]): 6.21 mL; Mean excretion of Na+ (Rattus norvegicus [24]): 0.76 m equiv; Mean excretion of Na+ (Rattus norvegicus [25]): 2.01 m equiv; Mean excretion of K+ (Rattus norvegicus [26]): 0.28 m equiv; T/C 1.2 [28]: 5.92
CN(C)CC(c1ccccc1)c1nnc2n1-c1ccccc1C(c1ccccc1)=NC2.Cl (stereo not drawn) |  |  |  |  |  |  |  |  |  |  |  |  |  |  |  |  |  |  |  |  | T/C 1 [29]: 1.48
